Compound activity (PubChem BioAssay)
Rows were chosen to be rich in hits. Some 1.6% of all compounds tested hit in one or more screens of this group.
RAD52 inh = inhibitors of human RAD52 DNA annealing; inhibition, % at 18.7 µM; 360,000 compounds, 0.46% hits; recombinant RAD52 DNA annealing, FRET fluorescence; P43351; AID 651710;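 active = every replicate showing at least 50% inhibition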
Target sequence (P43351 whole entry, looked up): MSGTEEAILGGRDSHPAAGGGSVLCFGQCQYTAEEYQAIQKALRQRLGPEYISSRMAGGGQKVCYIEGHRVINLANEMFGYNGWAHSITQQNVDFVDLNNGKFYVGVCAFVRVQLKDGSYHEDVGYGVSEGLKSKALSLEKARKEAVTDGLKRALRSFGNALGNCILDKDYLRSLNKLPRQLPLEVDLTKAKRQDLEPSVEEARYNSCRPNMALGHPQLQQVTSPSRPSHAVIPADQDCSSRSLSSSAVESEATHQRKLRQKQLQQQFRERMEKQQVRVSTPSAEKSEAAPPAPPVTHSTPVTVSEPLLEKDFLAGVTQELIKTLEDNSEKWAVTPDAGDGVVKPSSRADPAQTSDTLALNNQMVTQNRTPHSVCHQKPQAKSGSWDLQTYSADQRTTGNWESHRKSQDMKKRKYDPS
RAD54 branch = inhibitors of human RAD54 branch migration; Q92698; RAD54 Holliday junction branch migration, FAM/BHQ fluorescence; inhibition, % at 10.4 µM; 360,000 compounds, 0.14% hits; AID 602329;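 active = mean normalized replicate activity at least 40 and at least half of replicates scoring 40 or more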;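 also: 0% = median of neutral control wells and 100% = median of positive control wells; inhibitors cause a drop in the FAM fluorescence signal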
FID counter = counter-screen for HCV NS3 helicase inhibitors: DNA intercalator displacement. 290,000 compounds, 0.17% hits. DNA fluorescent intercalator displacement, fluorescence. AID 1845. inhibition, % at 7.9 µM; in the data active = inhibition above about 37%;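 also: 0% = vehicle and 100% = reference compound; higher means more ethidium bromide displaced from hairpin DNA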
Neddyl block = inhibitors of human cullin neddylation. P61081+Q13564. calls only at 25 µM. AID 651699. TR-FRET cullin neddylation, biochemical. 360,000 compounds, 0.58% hits; in the data active = inhibition above about 36%
UBC13 polyUb = inhibitors of human UBC13 polyubiquitin chain formation. 330,000 compounds, 0.47% hits. P61088. AID 485273. TR-FRET. inhibition, % at 20 µM; in the data active = inhibition above about 45%, passing the limit was not always enough
Target sequence (P61088 whole entry, looked up): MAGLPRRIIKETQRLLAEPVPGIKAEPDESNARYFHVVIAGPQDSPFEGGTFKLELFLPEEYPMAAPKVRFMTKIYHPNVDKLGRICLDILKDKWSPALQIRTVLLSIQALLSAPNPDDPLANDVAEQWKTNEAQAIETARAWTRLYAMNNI
Apaf-1 inh = inhibitors of human Apaf-1 apoptosome; O14727; reconstituted apoptosome caspase-3 activity, DEVD-Rh110 fluorescence; inhibition, % at 20 µM; 330,000 compounds, 0.71% hits; AID 489030; active = inhibition of at least 40% at 20 µM;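 also: plate controls were DMSO wells for no effect and DEVD-CHO caspase inhibitor wells for full effect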
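Material: reconstituted apoptosome with Apaf-1, cytochrome c, caspase-9, procaspase-3, dATP; medium: pH 7.5 Hepes buffer with CHAPS, BSA, DTT; also added: cytochrome c and DEVD-Rh110 substrate; timing: 30 min plus 50 min, RT; signal: Rh110 fluorescence intensity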
The depositor's hits bear a star; i = inactive; · = no result shown; + = active, no number.

SMILES	RAD52 inh	RAD54 branch	FID counter	Neddyl block	UBC13 polyUb	Apaf-1 inh
C=CCOC(=O)[C@H]1[C@@H]2C(=O)O[C@@H](c3ccccc3)[C@@H](c3ccccc3)N2[C@@H](c2ccc(OCCOC(=O)[C@H]3C[C@H]4C(=O)N5CCC[C@H]5C(=O)N4[C@H]3c3cccc(OCCO)c3)cc2)[C@]12C(=O)Nc1ccccc12	-8	-3	·	·	·	·
C#CCOCCOCCOCCNc1nc(N2CCN(C(=O)CCCCCCCCCCNC(=O)[C@H](CCC(=O)O)n3cc(CCCCCN)nn3)CC2)nc(N2CCN(C(=O)CCCCCCCCCCNC(=O)[C@@H]([C@H](C)O)n3cc(C)nn3)CC2)n1	·	-9	·	i	41	51*
CCCNC(=O)OC[C@H]1O[C@H](CCO/N=C(\C)CCN2CCc3nc(-c4ccccc4)c(-c4ccccc4)cc3C2)C=C[C@@H]1Oc1ccc(OC)cc1	·	·	-21	·	30	53*
COc1ccc2c3c(n(C)c2c1)[C@@H](CO)N(CC1CC1)CC31CCN(C(=O)CN(C)C)CC1	73*	·	·	·	·	·
COc1ccccc1C(=O)Nc1c(C(=O)N(CCN(C)C)Cc2ccco2)oc2ccccc12	-5	3	37*	i	27	18
COc1ccc(-c2nc(-c3ccc(NC(=O)c4ccncc4)cc3)no2)cc1OC	·	-4	-4	i	14	9
Cc1ccc(OCC(=O)Nc2ccc(N3CCCC3)cc2)cc1C	·	4	-9	i	9	30
COc1ccccc1NC(=O)N1CC[C@@H]2[C@H]1c1cc(C#Cc3ccc(F)cc3)ccc1N(C)[C@@H]2CO	70*	6	·	·	·	·
CCN(CC)c1ccc(/C=C2/C(=O)N(c3ccc([N+](=O)[O-])cc3)N=C2N2CCOCC2)cc1	·	·	3	·	-96	56*
Cc1ccc(-c2ccc(C3[C@@H]4CN(Cc5cccc(F)c5)C[C@H]3N4)cc2)cc1 (stereo not given in full)	54*	·	·	·	·	·
CCc1ccc(/C=C2/Sc3ccccc3N(CC(=O)NCCCN3CCOCC3)C2=O)cc1	-11	12	54*	i	7	17
O=C(CCN1CCCCC1)NCC[C@@H]1CC[C@@H](NC(=O)C2CCCC2)[C@@H](CO)O1	1	0	·	·	·	·
COc1cccc(NC(=O)Nc2ccc3c(c2)C(=O)N(C)C[C@@H](OC)[C@H](C)CN[C@H](C)CO3)c1	59*	17	·	·	·	·
C#CCOCCOCCOCCNc1nc(N2CCN(C(=O)[C@H]([C@@H](C)CC)n3cc([C@@H](N)CC(C)C)nn3)CC2)nc(N2CCN(C(=O)[C@H](Cc3cc4ccccc4[nH]3)n3cc([C@@H](N)CC(C)C)nn3)CC2)n1	·	·	·	·	40	58*
O=C(Nc1nc2cc3c(cc2s1)OCCO3)c1ccco1	-9	6	-3	+	2	8
COc1ccc2c3c(n(C)c2c1)[C@@H](CO)N(CC1CCCCC1)CC31CCN(Cc2nccs2)CC1	-93	·	·	·	·	·
CCCNC(=O)[C@@H]1[C@@H](CO)[C@@H]2Cn3c(ccc(-c4cccnc4)c3=O)[C@@H]2N1C(=O)c1ccccc1F	5	-10	·	·	·	·
Cc1cccn2c(=O)c3cc(C(=O)NCc4ccco4)c(=N)n(CCOCCO)c3nc12	·	73*	5	·	-26	11
CCC(=O)N[C@H]1C=C[C@H](CC(=O)NCc2ccccc2OC)O[C@@H]1CO	15	-7	·	·	·	·
CO[C@H](CN(C)C(=O)Nc1ccc(C(F)(F)F)cc1)[C@H](C)CN(Cc1ccccc1Cl)[C@@H](C)CO	13	-1	·	·	·	·
C[C@@H]1CN([C@H](C)CO)S(=O)(=O)c2ccc(-c3ccccc3)cc2O[C@@H]1CN(C)C(=O)C1CCCCC1	4	0	·	·	·	·
CN(C)c1ccc(/C=C/c2ccc3ccccc3[n+]2C)cc1	·	81*	42*	i	i	18
O=C(C[C@H]1CC[C@H]2[C@@H](COC[C@H](O)CN2S(=O)(=O)c2ccc(F)cc2)O1)NCC1CCCCC1	66*	2	·	·	·	·
C#CCOCCOCCOCCNc1nc(N2CCN(C(=O)[C@H](CCC(=O)O)n3cc([C@@H](N)[C@H](C)CC)nn3)CC2)nc(N2CCN(C(=O)[C@H](CCCCN)n3cc([C@@H](N)CC(N)=O)nn3)CC2)n1	7	-12	·	i	17	-7
O=C(C[C@H]1C=C[C@H](NS(=O)(=O)c2ccc(F)cc2)[C@H](CO)O1)N1CCC(Cc2ccccc2)CC1	5	-5	·	·	·	·
SMILES	RAD52 inh	RAD54 branch	FID counter	Neddyl block	UBC13 polyUb	Apaf-1 inh
Cc1ccn2cc(-c3cnoc3C)nc2c1	·	-3	-14	i	-3	8
COc1c(C=O)cc2c3c1CCCN3CCC2	2	-2	-4	i	6	-6
CO[C@H]1CN(C)C(=O)c2ccc(NC(=O)c3ccc(Oc4ccccc4)cc3)cc2OC[C@H](C)NC[C@@H]1C	51*	7	·	·	·	·
CCCN1CCC2(CC1)CN(Cc1ccc3c(c1)OCO3)[C@H](CO)c1[nH]c3cc(OC)ccc3c12	87*	·	·	·	·	·
CC(C)NC(=O)Nc1ccc2c(c1)C(=O)N([C@H](C)CO)C[C@@H](C)[C@@H](CN(C)Cc1ccc(C(=O)O)cc1)OCCCC[C@H](C)O2	-20	-3	·	·	·	·
COc1ccc(OC)c2sc(N(CCCN(C)C)C(=O)CCS(=O)(=O)c3ccccc3)nc12	39	38	·	i	24	16
C[C@@H]1CN([C@H](C)CO)C(=O)c2cc(NC(=O)Nc3cccc4ccccc34)ccc2O[C@H]1CN(C)C(=O)Nc1ccc2c(c1)OCO2	3	-7	·	·	·	·
Brc1cccc(C=Nc2cccc3ncccc23)c1	5	·	·	i	3	-9
Cc1ccc(S(=O)(=O)[N-]c2nc3ccccc3nc2-n2cc[n+](Cc3ccccc3)c2)cc1	-13	2	-11	·	-1	6
Cc1ccccc1-c1ccc([C@@H]2[C@@H](CO)N3CCCCN(S(=O)(=O)Cc4ccccc4)C[C@H]23)cc1	63*	3	·	·	·	·
COC(=O)c1cc2c(-c3ccccc3)cc3ccccn3c-2c1C(=O)OC	·	-11	9	i	-62	14
Cc1c(C(=O)NCC(c2ccco2)N(C)C)oc2c(Cl)cccc12 (stereo not given)	-22	-13	·	i	2	7
O=C(C[C@@H]1CC[C@@H]2[C@H](COC[C@@H](O)CN2S(=O)(=O)c2ccccc2)O1)NCc1ccc(-c2ccccc2)cc1	89*	-5	·	·	·	·
O=C(CSc1ncc(-c2ccc(F)cc2)n1Cc1ccco1)Nc1nccs1	·	-4	-4	i	-4	35
C[C@@H]1CCCCO[C@H](CN(C)C(=O)c2ccccc2)[C@H](C)CN([C@H](C)CO)C(=O)c2cc(NC(=O)C3CCCCC3)ccc2O1	0	1	·	·	·	·
CCC(C)N(C(=O)COC(=O)c1cc([N+](=O)[O-])ccc1N1CCOCC1)C1CCS(=O)(=O)C1 (stereo not given)	-15	-3	·	i	-13	78*
COc1ccc2[nH]c(=O)c(CN(C(C)=O)c3cc(C)ccc3C)cc2c1	0	7	·	i	·	·
COc1ccc(CN(C(=O)Cc2c[nH]c3ccccc23)C(C(=O)NC2CCCCC2)c2ccc(C)o2)cc1 (stereo not given)	·	12	89*	i	-12	27
CC(C)NC(=O)N(C)C[C@@H]1Oc2cc(Br)ccc2S(=O)(=O)N([C@H](C)CO)C[C@H]1C	1	0	·	·	·	·
C[C@H](CO)N1C[C@H](C)[C@@H](CN(C)Cc2ccc(C(F)(F)F)cc2)Oc2c(NS(=O)(=O)c3ccc(F)cc3)cccc2C1=O	-13	-12	·	·	·	·
COc1ccc(-c2ccc(C3[C@H]4CNC[C@@H]3N4Cc3cc(OC)cc(OC)c3)cc2)cc1 (stereo not given in full)	42	·	·	·	·	·
CC(C)n1c(Nc2ccccc2)nc2ccccc21	·	-2	91*	i	6	8
